The results in this text go back to ChEMBL document CHEMBL4680084, “New β-Lactam Derivatives Modulate Cell Adhesion and Signaling Mediated by RGD-Binding and Leukocyte Integrins” (J Med Chem, 2016).

One data set concerns HEL. Nature of the data set: Toxicity in human HEL cells assessed as induction of cell necrosis and/or apoptosis incubated for 3 hrs by annexin V-PE and 7-AAD staining based by flow cytometry. Summed up: (§1)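 After 3 h incubation, cells resuspended in complete medium and stained with annexin V-PE/7-AAD reagent for 20 min at room temperature in the dark. Flow cytometry sorted cells into viable, early apoptotic and late apoptotic/necrotic populations.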

For a further data set, the system named is MCF7. The experiment in a line: Toxicity in human MCF7 cells assessed as induction of cell necrosis and/or apoptosis incubated for 3 hrs by annexin V-PE and 7-AAD staining based by flow cytometry. To be noted: mcf7, 3 h. The method, boiled down: as §1
In a further data set the test system is SK-MEL-24. Nature of the data set: Toxicity in human SK-MEL-24 cells assessed as induction of cell necrosis and/or apoptosis incubated for 3 hrs by annexin V-PE and 7-AAD staining based by flow cytometry. To be noted: sk-mel-24, 3 h. The method, boiled down:
as §1

Data set [1] concerns the target T1, Integrin alpha-4/beta-1 (Homo sapiens, UniProt P05556+P13612). The experiment in a line: Inhibition of fibronectin binding to […] isolated from human Jurkat E6.1 cells incubated for 1 hr by scintillation-proximity assay based competitive solid-phase binding assay. Format: tissue-based.
The target in data set [2] is T1, Integrin alpha-4/beta-1. The experiment in a line: Antagonist activity at alpha4beta1 in human Jurkat E6.1 cells assessed as reduction in cell adhesion to VCAM1 pre-incubated for 30 mins before VCAM1 and further incubated for 30 mins by […]. Format: cell-based.
The target of data set [3] is T2, Integrin alpha-V/beta-3 (Homo sapiens, UniProt P05106+P06756). Nature of the data set: Inhibition of fibronectin binding to human recombinant alphaVbeta3 expressed in HEK293 cells incubated for 1 hr by […] competitive solid-phase binding assay. Format: cell-based.
The target of data set [4] is T1, Integrin alpha-4/beta-1. Nature of the data set: Agonist activity at alpha4beta1 in human Jurkat E6.1 cells assessed as increase in cell adhesion to VCAM1 pre-incubated for 30 mins before VCAM1 and further incubated for 30 mins by […]. The data set is classed as cell-based. Summed up: (§2)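 Jurkat E6.1 cells labelled with CellTracker green CMFDA (12.5 µM, 30 min, 37 °C), washed, then pre-incubated 30 min at 37 °C with compound or methanol. Plated at 500,000/well on VCAM-1 (α4β1) or ICAM-1 (αLβ2) coated wells (5 µg/mL) for 30 min at 37 °C. Cells lysed in 0.5% Triton X-100; fluorescence read Ex485/Em535. Quadruplicate, at least three repeats.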

The target of the next data set is Integrin alpha-5/beta-1 (Homo sapiens, UniProt P05556+P08648). The experiment in a line: Inhibition of fibronectin binding to alpha5beta1 isolated from human K562 cells incubated for 1 hr by […] competitive solid-phase binding assay. The data set is classed as tissue-based. The method, boiled down:
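Plates coated overnight at 4 °C in carbonate buffer pH 9.6 with fibronectin 0.5 µg/mL (αvβ3, αvβ6, α5β1), fibrinogen 10 µg/mL (αIIbβ3, αvβ5) or ICAM-1 (αLβ2). Blocked 1 h in buffer containing Ca/Mg/Mn 1 mM each and 1% BSA. Purified integrin (3–10 µg/mL) incubated with compound (10⁻⁴–10⁻¹⁰ M) 1 h at room temperature. Bound integrin detected with primary antibody then AlexaFluor488 secondary, Ex485/Em535. Duplicate, at least three repeats.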

The target in data set [5] is T2, Integrin alpha-V/beta-3. Nature of the data set: Agonist activity at alphaVbeta3 in human SK-MEL-24 cells assessed as increase in cell adhesion to fibronectin at 10 ug/ml pre-incubated for 30 mins and further incubated for 1 hr in presence of in presence of integrin antagonist c(-RGDfV) by nitrophenyl-N-acetyl-beta-D-glucosaminide substrate based chromogenic assay. To be noted: dose 10.0 µg/ml, time 90.0 min.

In another data set the test system is K562. Nature of the data set: Toxicity in human K562 cells assessed as induction of cell necrosis and/or apoptosis incubated for 3 hrs by annexin V-PE and 7-AAD staining based by flow cytometry. The conditions noted are these: k562, 3 h. Summed up:
as §1

The target in data set [6] is T3, Integrin alpha-V/beta-6 (Homo sapiens, UniProt P06756+P18564). The experiment in a line: Inhibition of fibronectin binding to alphaVbeta6 isolated form human HT-29 cells incubated for 1 hr by […] competitive solid-phase binding assay. The data set is classed as tissue-based.
The next data set deals with HT-29. The experiment in a line: Toxicity in human HT-29 cells assessed as induction of cell necrosis and/or apoptosis incubated for 3 hrs by annexin V-PE and 7-AAD staining based by flow cytometry. The conditions noted are these: ht-29, 3 h. Summed up: as §1
The target in data set [7] is T2, Integrin alpha-V/beta-3. Nature of the data set: Agonist activity at alphaVbeta3 in human SK-MEL-24 cells assessed as increase in cell adhesion to fibronectin at 2 to 10 ug/ml pre-incubated for 30 mins and further incubated for 1 hr by nitrophenyl-N-acetyl-beta-D-glucosaminide substrate based chromogenic assay. To be noted: filed as agonist, dose 2-10 µg/ml, time 90.0 min.

For data set [8], the target named is T4, Integrin alpha-IIb/beta-3 (Homo sapiens, UniProt P05106+P08514). The experiment in a line: Antagonist activity at alpha2bbeta3 in human HEL cells assessed as reduction in cell adhesion to fibrinogen pre-incubated for 30 mins before fibrinogen and further incubated for 1 hr by nitrophenyl-N-acetyl-beta-D-glucosaminide substrate based chromogenic assay. Summed up: (§3)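 Compound or methanol vehicle pre-incubated with cells for 30 min at room temperature. Cells then plated on wells coated overnight at 4 °C with fibronectin 10 µg/mL (SK-MEL-24, K562, HT-29) or fibrinogen 10 µg/mL (MCF7, HEL). Seeding was 50,000 cells/well, or 100000 for HEL. Adhesion ran 1 h at room temperature. Wells washed with 1% BSA/PBS. Quadruplicate, at least three repeats.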

For data set [9], the target named is T5, Integrin alpha-L/beta-2 (LFA-1) (Homo sapiens, UniProt P05107+P20701). Nature of the data set: Agonist activity at alphaLbeta2 in human Jurkat E6.1 cells assessed as increase in cell adhesion to ICAM1 pre-incubated for 30 mins before ICAM1 and further incubated for 30 mins by […]. Format: cell-based. Summed up: as §2
Data set [10] deals with T3, Integrin alpha-V/beta-6. Nature of the data set: Agonist activity at alphaVbeta6 in human HT-29 cells assessed as increase in cell adhesion to fibronectin pre-incubated for 30 mins before fibronectin and further incubated for 1 hr by nitrophenyl-N-acetyl-beta-D-glucosaminide substrate based chromogenic assay. Summed up:
(§4)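 Compound or methanol vehicle pre-incubated with cells for 30 min at room temperature. Cells then plated on wells coated overnight at 4 °C with fibronectin 10 µg/mL (SK-MEL-24, K562, HT-29) or fibrinogen 10 µg/mL (MCF7, HEL). Seeding was 50,000 cells/well, or 100000 for HEL. Adhesion ran 1 h at room temperature. Wells washed with 1% BSA/PBS. Adherent cells read by hexosaminidase substrate, absorbance 405 nm. Quadruplicate, at least three repeats.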

Data set [11] concerns the target T4, Integrin alpha-IIb/beta-3. Nature of the data set: Agonist activity at alpha2bbeta3 in human HEL cells assessed as increase in cell adhesion to fibrinogen pre-incubated for 30 mins before fibrinogen and further incubated for 1 hr by nitrophenyl-N-acetyl-beta-D-glucosaminide substrate based chromogenic assay. The method, boiled down:
as §3

Data set [12] deals with T6, Integrin alpha-V/beta-5 (Homo sapiens, UniProt P06756+P18084). The experiment in a line: Agonist activity at alphaVbeta5 in human MCF7 cells assessed as increase in cell adhesion to fibrinogen pre-incubated for 30 mins before fibrinogen and further incubated for 1 hr by nitrophenyl-N-acetyl-beta-D-glucosaminide substrate based chromogenic assay. The method, boiled down:
as §4

For data set [13], the target named is T6, Integrin alpha-V/beta-5. Nature of the data set: Inhibition of fibrinogen binding to alphaVbeta5 isolated form human mCf7 cells incubated for 1 hr by […] competitive solid-phase binding assay.
For data set [14], the target named is T2, Integrin alpha-V/beta-3. Nature of the data set: Agonist activity at alphaVbeta3 in human SK-MEL-24 cells assessed as increase in cell adhesion to fibronectin at 10 ug/ml pre-incubated for 30 mins and further incubated for 1 hr in presence of neutralizing antibody against the alphaV integrin subunit by nitrophenyl-N-acetyl-beta-D-glucosaminide substrate based chromogenic assay. To be noted: dose 10.0 µg/ml, time 90.0 min.

Data set [15] has as its target T3, Integrin alpha-V/beta-6. The experiment in a line: Antagonist activity at alphaVbeta6 in human HT-29 cells assessed as reduction in cell adhesion to fibronectin pre-incubated for 30 mins before fibronectin and further incubated for 1 hr by nitrophenyl-N-acetyl-beta-D-glucosaminide substrate based chromogenic assay. The method, boiled down: as §3
Data set [16] concerns the target T5, Integrin alpha-L/beta-2 (LFA-1). The experiment in a line: Antagonist activity at alphaLbeta2 in human Jurkat E6.1 cells assessed as reduction in cell adhesion to ICAM1 pre-incubated for 30 mins before ICAM1 and further incubated for 30 mins by […]. The data set is classed as cell-based. The method, boiled down:
as §2

Data set [17] addresses T4, Integrin alpha-IIb/beta-3. Nature of the data set: Inhibition of fibrinogen binding to alpha2bbeta3 isolated from human HEL cells incubated for 1 hr by […] competitive solid-phase binding assay.
Data set [18] concerns the target T2, Integrin alpha-V/beta-3. Nature of the data set: Agonist activity at human alphaVbeta3 expressed in HEK293 cells assessed as increase in ERK1/2 phosphorylation by Western blot analysis. The data set is classed as cell-based. To be noted: filed as agonist.

Molecules are shown by their SMILES. Calls of active or inactive are those of the source. No cut-off for these calls is given here.

Turning to `NCc1ccc(NC(=O)N2C(=O)CC2CC(=O)NCC(=O)O)cc1.O=C(O)C(F)(F)F` (centres undefined), the Activity entry was “Non-Toxic” in the data set on HEL; “Non-Toxic” in the data set on MCF7; “Non-Toxic” in the data set on SK-MEL-24; “Non-Toxic” with K562; “Non-Toxic” in the data set on HT-29; “Dose-dependent effect” on Integrin alpha-V/beta-3 [7]. Further, on Integrin alpha-V/beta-3 [18], the Activity result was “Dose-dependent effect”. The IC50 at Integrin alpha-4/beta-1 [1] is over 1000 nM; on Integrin alpha-4/beta-1 [2] it was over 5000 nM; on Integrin alpha-V/beta-3 [3], 1.2 nM; on Integrin alpha-5/beta-1, over 1000 nM; at Integrin alpha-V/beta-6 [6], over 1000 nM; in data set [8], over 5000 nM. For the same compound, the IC50 was 104 nM on Integrin alpha-V/beta-5 [13], over 5000 nM on Integrin alpha-V/beta-6 [15], over 5000 nM in data set [16] and over 1000 nM in [17]. In addition, the EC50 at Integrin alpha-4/beta-1 [4] was over 5000 nM; in data set [9] it was over 5000 nM; at Integrin alpha-V/beta-6 [10], over 5000 nM; in data set [11], over 5000 nM; on Integrin alpha-V/beta-5 [12], 505 nM. The result on Integrin alpha-V/beta-3 [5] and at Integrin alpha-V/beta-3 [14] was inactive.
